# ChEMBL document CHEMBL1938268, “Synthesis, characterization and in vitro biological evaluation of some novel diarylsulfonylureas as potential cytotoxic and antimicrobial agents” (Bioorg Med Chem Lett, 2012)
# Test system: not listed separately
# Assay: Toxicity against Brine shrimp nauplii after 24 hrs
# Type: organism-based
# Conditions: artemia salina, in vivo; read-out: ED50
# Procedure, shortened: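 Artemia salina nauplii hatched 38 h in sterile brine (sea salt 38 g/L, pH 8.5) under aeration; 10 nauplii per vial exposed to graded compound concentrations in 5 mL final volume, 37 °C, 24 h under incandescent light. Survivors counted; percent lethality versus vehicle-treated controls; ED50 from probit analysis; podophyllotoxin positive control.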
row,Structure (SMILES),LC50 at 24 h [µg/mL]
1,Cc1ccc(S(=O)(=O)NC(=O)Nc2ccccc2C(=O)/C=C/c2ccc(F)cc2)cc1,3.96
2,Cc1ccc(S(=O)(=O)NC(=O)Nc2ccccc2C(=O)/C=C/c2ccccc2O)cc1,32.3
3,COc1ccc(/C=C/C(=O)c2ccccc2NC(=O)NS(=O)(=O)c2ccc(C)cc2)cc1,28.1
4,Cc1ccc(S(=O)(=O)NC(=O)Nc2ccccc2C(=O)/C=C/c2ccccc2Cl)cc1,12.8
5,Cc1ccc(S(=O)(=O)NC(=O)Nc2ccccc2C(=O)/C=C/c2cc(O)ccc2[N+](=O)[O-])cc1,18.3

# Test system: Bacillus subtilis
# Assay: Antibacterial activity against Bacillus subtilis NCIM 2063 after 24 hrs by agar well diffusion assay
# Type: functional
# Conditions: NCIM 2063, 24 h
# Procedure, shortened: (§1)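 Agar well diffusion per NCCLS; NCIM standard strains. Nutrient agar seeded with 0.1 mL bacterial suspension in sterile 0.85% saline at 10⁵ CFU/mL. Plates in triplicate, 37 0.5 °C, 24 h. MIC taken as lowest concentration giving complete growth inhibition.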
row,Structure (SMILES),MIC [µg/mL]
1,Cc1ccc(S(=O)(=O)NC(=O)Nc2ccccc2C(=O)/C=C/c2ccc(F)cc2)cc1,16
2,Cc1ccc(S(=O)(=O)NC(=O)Nc2ccccc2C(=O)/C=C/c2ccccc2O)cc1,512
3,COc1ccc(/C=C/C(=O)c2ccccc2NC(=O)NS(=O)(=O)c2ccc(C)cc2)cc1,64
4,Cc1ccc(S(=O)(=O)NC(=O)Nc2ccccc2C(=O)/C=C/c2ccccc2Cl)cc1,64
5,Cc1ccc(S(=O)(=O)NC(=O)Nc2ccccc2C(=O)/C=C/c2cc(O)ccc2[N+](=O)[O-])cc1,16

# Test system: Staphylococcus aureus
# Assay: Antibacterial activity against Staphylococcus aureus NCIM 2079 after 24 hrs by agar well diffusion assay
# Type: functional
# Conditions: NCIM 2079, 24 h
# Procedure, shortened: as §1
row,Structure (SMILES),MIC [µg/mL]
1,Cc1ccc(S(=O)(=O)NC(=O)Nc2ccccc2C(=O)/C=C/c2ccc(F)cc2)cc1,32
2,Cc1ccc(S(=O)(=O)NC(=O)Nc2ccccc2C(=O)/C=C/c2ccccc2O)cc1,256
3,COc1ccc(/C=C/C(=O)c2ccccc2NC(=O)NS(=O)(=O)c2ccc(C)cc2)cc1,128
4,Cc1ccc(S(=O)(=O)NC(=O)Nc2ccccc2C(=O)/C=C/c2ccccc2Cl)cc1,64
5,Cc1ccc(S(=O)(=O)NC(=O)Nc2ccccc2C(=O)/C=C/c2cc(O)ccc2[N+](=O)[O-])cc1,16

# Test system: Micrococcus luteus
# Assay: Antibacterial activity against Micrococcus luteus NCIM 2155 after 24 hrs by agar well diffusion assay
# Type: functional
# Conditions: NCIM 2155, 24 h
# Procedure, shortened: as §1
row,Structure (SMILES),MIC [µg/mL]
1,Cc1ccc(S(=O)(=O)NC(=O)Nc2ccccc2C(=O)/C=C/c2ccc(F)cc2)cc1,64
2,Cc1ccc(S(=O)(=O)NC(=O)Nc2ccccc2C(=O)/C=C/c2ccccc2O)cc1,256
3,COc1ccc(/C=C/C(=O)c2ccccc2NC(=O)NS(=O)(=O)c2ccc(C)cc2)cc1,128
4,Cc1ccc(S(=O)(=O)NC(=O)Nc2ccccc2C(=O)/C=C/c2ccccc2Cl)cc1,128
5,Cc1ccc(S(=O)(=O)NC(=O)Nc2ccccc2C(=O)/C=C/c2cc(O)ccc2[N+](=O)[O-])cc1,64

# Test system: Pseudomonas aeruginosa
# Assay: Antibacterial activity against Pseudomonas aeruginosa NCIM 2036 after 24 hrs by agar well diffusion assay
# Type: functional
# Conditions: NCIM 2036, 24 h
# Procedure, shortened: as §1
row,Structure (SMILES),MIC [µg/mL]
1,Cc1ccc(S(=O)(=O)NC(=O)Nc2ccccc2C(=O)/C=C/c2ccc(F)cc2)cc1,32
2,Cc1ccc(S(=O)(=O)NC(=O)Nc2ccccc2C(=O)/C=C/c2ccccc2O)cc1,512
3,COc1ccc(/C=C/C(=O)c2ccccc2NC(=O)NS(=O)(=O)c2ccc(C)cc2)cc1,64
4,Cc1ccc(S(=O)(=O)NC(=O)Nc2ccccc2C(=O)/C=C/c2ccccc2Cl)cc1,64
5,Cc1ccc(S(=O)(=O)NC(=O)Nc2ccccc2C(=O)/C=C/c2cc(O)ccc2[N+](=O)[O-])cc1,16

# Test system: Klebsiella pneumoniae
# Assay: Antibacterial activity against Klebsiella pneumoniae NCIM 5082 after 24 hrs by agar well diffusion assay
# Type: functional
# Conditions: NCIM 5082, 24 h
# Procedure, shortened: as §1
row,Structure (SMILES),MIC [µg/mL]
1,Cc1ccc(S(=O)(=O)NC(=O)Nc2ccccc2C(=O)/C=C/c2ccc(F)cc2)cc1,16
2,Cc1ccc(S(=O)(=O)NC(=O)Nc2ccccc2C(=O)/C=C/c2ccccc2O)cc1,256
3,COc1ccc(/C=C/C(=O)c2ccccc2NC(=O)NS(=O)(=O)c2ccc(C)cc2)cc1,128
4,Cc1ccc(S(=O)(=O)NC(=O)Nc2ccccc2C(=O)/C=C/c2ccccc2Cl)cc1,128
5,Cc1ccc(S(=O)(=O)NC(=O)Nc2ccccc2C(=O)/C=C/c2cc(O)ccc2[N+](=O)[O-])cc1,64

# Test system: Escherichia coli
# Assay: Antibacterial activity against Escherichia coli NCIM 2065 after 24 hrs by agar well diffusion assay
# Type: functional
# Conditions: NCIM 2065, 24 h
# Procedure, shortened: as §1
row,Structure (SMILES),MIC [µg/mL]
1,Cc1ccc(S(=O)(=O)NC(=O)Nc2ccccc2C(=O)/C=C/c2ccc(F)cc2)cc1,32
2,Cc1ccc(S(=O)(=O)NC(=O)Nc2ccccc2C(=O)/C=C/c2ccccc2O)cc1,512
3,COc1ccc(/C=C/C(=O)c2ccccc2NC(=O)NS(=O)(=O)c2ccc(C)cc2)cc1,128
4,Cc1ccc(S(=O)(=O)NC(=O)Nc2ccccc2C(=O)/C=C/c2ccccc2Cl)cc1,64
5,Cc1ccc(S(=O)(=O)NC(=O)Nc2ccccc2C(=O)/C=C/c2cc(O)ccc2[N+](=O)[O-])cc1,16

# Test system: Proteus vulgaris
# Assay: Antibacterial activity against Proteus vulgaris NCIM 2813 after 24 hrs by agar well diffusion assay
# Type: functional
# Conditions: NCIM 2813, 24 h
# Procedure, shortened: as §1
row,Structure (SMILES),MIC [µg/mL]
1,Cc1ccc(S(=O)(=O)NC(=O)Nc2ccccc2C(=O)/C=C/c2ccc(F)cc2)cc1,16
2,Cc1ccc(S(=O)(=O)NC(=O)Nc2ccccc2C(=O)/C=C/c2ccccc2O)cc1,256
3,COc1ccc(/C=C/C(=O)c2ccccc2NC(=O)NS(=O)(=O)c2ccc(C)cc2)cc1,128
4,Cc1ccc(S(=O)(=O)NC(=O)Nc2ccccc2C(=O)/C=C/c2ccccc2Cl)cc1,128
5,Cc1ccc(S(=O)(=O)NC(=O)Nc2ccccc2C(=O)/C=C/c2cc(O)ccc2[N+](=O)[O-])cc1,64

# Test system: Candida albicans
# Assay: Antifungal activity against Candida albicans NCIM 3102 after 48 hrs by agar well diffusion assay
# Type: functional
# Conditions: NCIM 3102, 48 h
# Procedure, shortened: (§2)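 Fungal spore suspensions in sterile distilled water set to final 10⁶ CFU/mL; 0.1 mL spread on Potato-Dextrose-Agar. NCCLS agar well diffusion with NCIM standard strains: 6 mm wells given 0.1 mL compound diluted in 1% DMSO, final 16 to 512 µg/mL. Triplicate plates held 48 h at 28 0.2 °C. MIC is lowest concentration fully inhibiting growth.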
row,Structure (SMILES),MIC [µg/mL]
1,CC(=O)N1CCN(c2ccc(OCC3COC(Cn4ccnc4)(c4ccc(Cl)cc4Cl)O3)cc2)CC1 (centres undefined) [KETOCONAZOLE],16
2,Cc1ccc(S(=O)(=O)NC(=O)Nc2ccccc2C(=O)/C=C/c2ccc(F)cc2)cc1,64
3,Cc1ccc(S(=O)(=O)NC(=O)Nc2ccccc2C(=O)/C=C/c2ccccc2O)cc1,256
4,COc1ccc(/C=C/C(=O)c2ccccc2NC(=O)NS(=O)(=O)c2ccc(C)cc2)cc1,128
5,Cc1ccc(S(=O)(=O)NC(=O)Nc2ccccc2C(=O)/C=C/c2ccccc2Cl)cc1,128
6,Cc1ccc(S(=O)(=O)NC(=O)Nc2ccccc2C(=O)/C=C/c2cc(O)ccc2[N+](=O)[O-])cc1,32

# Test system: Aspergillus niger
# Assay: Antifungal activity against Aspergillus niger NCIM 548 after 48 hrs by agar well diffusion assay
# Type: functional
# Conditions: NCIM 548, 48 h
# Procedure, shortened: as §2
row,Structure (SMILES),MIC [µg/mL]
1,CC(=O)N1CCN(c2ccc(OCC3COC(Cn4ccnc4)(c4ccc(Cl)cc4Cl)O3)cc2)CC1 (centres undefined) [KETOCONAZOLE],16
2,Cc1ccc(S(=O)(=O)NC(=O)Nc2ccccc2C(=O)/C=C/c2ccc(F)cc2)cc1,64
3,Cc1ccc(S(=O)(=O)NC(=O)Nc2ccccc2C(=O)/C=C/c2ccccc2O)cc1,256
4,COc1ccc(/C=C/C(=O)c2ccccc2NC(=O)NS(=O)(=O)c2ccc(C)cc2)cc1,128
5,Cc1ccc(S(=O)(=O)NC(=O)Nc2ccccc2C(=O)/C=C/c2ccccc2Cl)cc1,128
6,Cc1ccc(S(=O)(=O)NC(=O)Nc2ccccc2C(=O)/C=C/c2cc(O)ccc2[N+](=O)[O-])cc1,64

# Test system: Aspergillus oryzae
# Assay: Antifungal activity against Aspergillus oryzae NCIM 643 after 48 hrs by agar well diffusion assay
# Type: functional
# Conditions: NCIM 643, 48 h
# Procedure, shortened: as §2
row,Structure (SMILES),MIC [µg/mL]
1,CC(=O)N1CCN(c2ccc(OCC3COC(Cn4ccnc4)(c4ccc(Cl)cc4Cl)O3)cc2)CC1 (centres undefined) [KETOCONAZOLE],16
2,Cc1ccc(S(=O)(=O)NC(=O)Nc2ccccc2C(=O)/C=C/c2ccc(F)cc2)cc1,64
3,Cc1ccc(S(=O)(=O)NC(=O)Nc2ccccc2C(=O)/C=C/c2ccccc2O)cc1,256
4,COc1ccc(/C=C/C(=O)c2ccccc2NC(=O)NS(=O)(=O)c2ccc(C)cc2)cc1,128
5,Cc1ccc(S(=O)(=O)NC(=O)Nc2ccccc2C(=O)/C=C/c2ccccc2Cl)cc1,128
6,Cc1ccc(S(=O)(=O)NC(=O)Nc2ccccc2C(=O)/C=C/c2cc(O)ccc2[N+](=O)[O-])cc1,64

# Test system: Penicillium chrysogenum
# Assay: Antifungal activity against Penicillium chrysogenum NCIM 738 after 48 hrs by agar well diffusion assay
# Type: functional
# Conditions: NCIM 738, 48 h
# Procedure, shortened: as §2
row,Structure (SMILES),MIC [µg/mL]
1,CC(=O)N1CCN(c2ccc(OCC3COC(Cn4ccnc4)(c4ccc(Cl)cc4Cl)O3)cc2)CC1 (centres undefined) [KETOCONAZOLE],16
2,Cc1ccc(S(=O)(=O)NC(=O)Nc2ccccc2C(=O)/C=C/c2ccc(F)cc2)cc1,64
3,Cc1ccc(S(=O)(=O)NC(=O)Nc2ccccc2C(=O)/C=C/c2ccccc2O)cc1,256
4,COc1ccc(/C=C/C(=O)c2ccccc2NC(=O)NS(=O)(=O)c2ccc(C)cc2)cc1,128
5,Cc1ccc(S(=O)(=O)NC(=O)Nc2ccccc2C(=O)/C=C/c2ccccc2Cl)cc1,128
6,Cc1ccc(S(=O)(=O)NC(=O)Nc2ccccc2C(=O)/C=C/c2cc(O)ccc2[N+](=O)[O-])cc1,64

# Test system: Bacillus pumilus
# Assay: Antibacterial activity against Bacillus pumilus NCIM 2327 after 24 hrs by agar well diffusion assay
# Conditions: NCIM 2327, 24 h
row,Structure (SMILES),MIC [µg/mL]
1,Cc1ccc(S(=O)(=O)NC(=O)Nc2ccccc2C(=O)/C=C/c2ccc(F)cc2)cc1,32
2,Cc1ccc(S(=O)(=O)NC(=O)Nc2ccccc2C(=O)/C=C/c2ccccc2O)cc1,512
3,COc1ccc(/C=C/C(=O)c2ccccc2NC(=O)NS(=O)(=O)c2ccc(C)cc2)cc1,128
4,Cc1ccc(S(=O)(=O)NC(=O)Nc2ccccc2C(=O)/C=C/c2ccccc2Cl)cc1,64
5,Cc1ccc(S(=O)(=O)NC(=O)Nc2ccccc2C(=O)/C=C/c2cc(O)ccc2[N+](=O)[O-])cc1,16
